How the values were obtained:
Assay type in all cases: functional
[1] = tested on: Escherichia coli; assay: Antibacterial activity against Escherichia coli K12 mutant JHU313 at 6 ug/ml after 48 hrs by disc diffusion method
How it was run: (§1)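 Kirby-Bauer disc assay: log-phase LB culture was spread on LB agar for confluent growth. 7-mm nitrocellulose discs were soaked in antibiotic at the listed concentration and placed on the agar. After 48 h at 37°C, the diameter of the inhibition zone was measured in mm.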

[2] = tested on: Escherichia coli; assay: Antibacterial activity against Escherichia coli K12 PhoU wild type W3110 at 1.5 ug/ml after 48 hrs by disc diffusion method
How it was run: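 Kirby-Bauer disc assay. Log-phase LB broth culture (10⁸ bacteria) was spread on LB agar for confluent growth. 7 mm nitrocellulose discs soaked in antibiotic solution at the listed concentration were placed on the agar. Inhibition zone diameter (mm) was measured after 48 h at 37°C.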

[3] = tested on: Escherichia coli; assay: Antibacterial activity against Escherichia coli K12 containing deletion deltaphoU mutant assessed as cell count in stationary phase at 100 ug/ml after 1 day
How it was run: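 Wild-type W3110-derived deletion mutants were made by the Datsenko–Wanner method. Log-phase or stationary-phase cultures were exposed to ampicillin 100 μg/ml in MOPS minimal medium at pH 5.0, at 37°C without shaking. Aliquots were taken at set times, washed in saline and plated on LB for viable CFU/ml.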

[4] = tested on: Escherichia coli; assay: Antibacterial activity against Escherichia coli K12 containing deletion deltahipA mutant assessed as cell count in stationary phase at 100 ug/ml after 24 hrs
How it was run: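 Deletion mutants were made by the Datsenko–Wanner method. Log-phase or stationary-phase cultures were exposed to ampicillin at 100 μg/ml. CFU/ml was determined at the start and after 5, 24 and 72 h of exposure.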

[5] = tested on: Escherichia coli; assay: Antibacterial activity against Escherichia coli K12 containing deletion deltaphoU mutant assessed as cell count in log phase at 3 ug/ml after 1 day
How it was run: (§2)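 Log-phase or stationary-phase cultures of the ΔphoU deletion mutant (Datsenko–Wanner construction) were exposed to norfloxacin 3 μg/ml in MOPS minimal medium, pH 5.0, at 37°C without shaking, for up to 10 days. Sampled aliquots were washed in saline and plated on LB agar for CFU/ml.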

[6] = tested on: Escherichia coli; assay: Antibacterial activity against Escherichia coli K12 containing PhoU mutant assessed as cell count in stationary phase at 3 ug/ml after 3 days
How it was run: (§3)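 Log-phase or stationary-phase cultures were exposed to ampicillin (100 μg/ml) or norfloxacin (3 μg/ml) in MOPS minimal medium, pH 5.0, at 37°C without shaking, for 5 h to 10 days. Aliquots were saline-washed and plated on LB for CFU/ml.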

[7] = tested on: Escherichia coli; assay: Antibacterial activity against Escherichia coli K12 mutant JHU313 at 2 ug/ml after 48 hrs by disc diffusion method; how it was run: as §1
[8] = tested on: Escherichia coli; assay: Antibacterial activity against Escherichia coli K12 mutant JHU313 containing plasmid PhoU at 4 ug/ml after 48 hrs by disc diffusion method; how it was run: as §1
[9] = tested on: Escherichia coli; assay: Antibacterial activity against Escherichia coli K12 containing deletion deltaphoU mutant assessed as cell count in log phase at 3 ug/ml after 1 week; how it was run: as §2
[10] = tested on: Escherichia coli; assay: Antibacterial activity against Escherichia coli K12 PhoU wild type W3110 at 0.5 ug/ml after 48 hrs by disc diffusion method
How it was run: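 Kirby-Bauer disc assay. Log-phase LB culture (10⁸ bacteria) was spread for confluent growth on LB agar. 7 mm nitrocellulose discs soaked in antibiotic at the listed concentrations were laid on the agar. Inhibition zone diameter (mm) was measured after 48 h at 37°C.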

[11] = tested on: Escherichia coli; assay: Antibacterial activity against Escherichia coli K12 mutant JHU313 at 0.5 ug/ml after 48 hrs by disc diffusion method; how it was run: as §1
[12] = tested on: Escherichia coli; assay: Antibacterial activity against Escherichia coli K12 mutant JHU313 containing plasmid PhoU at 0.5 ug/ml after 48 hrs by disc diffusion method; how it was run: as §1
[13] = tested on: Escherichia coli; assay: Antibacterial activity against Escherichia coli K12 mutant JHU313 containing plasmid PhoU at 0.1 ug/ml after 48 hrs by disc diffusion method; how it was run: as §1
[14] = tested on: Escherichia coli; assay: Antibacterial activity against Escherichia coli K12 PhoU wild type W3110 assessed as cell count in stationary phase at 3 ug/ml after 5 hrs; how it was run: as §3
[15] = tested on: Escherichia coli; assay: Antibacterial activity against Escherichia coli K12 containing PhoU mutant assessed as cell count in log phase at 3 ug/ml after 5 hrs; how it was run: as §3

Compound	inhibition zone (IZ) [1]	inhibition zone (IZ) [2]	CFU [3]	CFU [4]	CFU [5]	CFU [6]	inhibition zone (IZ) [7]	inhibition zone (IZ) [8]	CFU [9]	inhibition zone (IZ) [10]	inhibition zone (IZ) [11]	inhibition zone (IZ) [12]	inhibition zone (IZ) [13]	CFU [14]	CFU [15]
CC1(C)S[C@@H]2[C@H](NC(=O)[C@H](N)c3ccccc3)C(=O)N2[C@H]1C(=O)O [AMPICILLIN]	30 mm	21 mm	7 10^6/ml	1.8 10^9/ml											
CCn1cc(C(=O)O)c(=O)c2cc(F)c(N3CCNCC3)cc21 [NORFLOXACIN]					1 10^6/ml	2 10^5/ml	34 mm	36 mm	0 mL⁻¹	27 mm	30 mm	31 mm	27 mm	5 10^9/ml	2 10^7/ml

Reference: ChEMBL document CHEMBL1145465, “PhoU is a persistence switch involved in persister formation and tolerance to multiple antibiotics and stresses in Escherichia coli” (2007)
